The record followed here is ChEMBL document CHEMBL1177871, “Synthesis and antitumor activity of novel 2',3'-diethanethio-2',3',5'-trideoxy-5'-triazolonucleoside analogues” (Eur J Med Chem, 2010).

Assay type in all cases: functional, cell-based
The nature of experiment [1]: Cytotoxicity against human LAC cells after 72 hrs by MTT assay. In outline:
(§1)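 Incubation was 72 h at 37 °C in 95% air/5% CO₂. MTT was then added for 4 h and absorbance read at 490 nm. EC₅₀ is the concentration giving 50% growth inhibition versus untreated control; 5-fluorouridine served as reference.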
(In general: Tetrazolium assays rely on reduction of a dye to a coloured formazan, in cell work by metabolically active cells.)

The subject of a further experiment is A549. Description: Cytotoxicity against human A549 cells after 72 hrs by MTT assay. To be noted: A549, 72 h. Summed up:
as §1

In another experiment the test system is HeLa. Description: Cytotoxicity against human HeLa cells after 72 hrs by MTT assay. Summed up:
as §1

Another experiment deals with HepG2. Description: Cytotoxicity against human HepG2 cells after 72 hrs by MTT assay. The following applies: HepG2, 72 h. Summed up: as §1

For orientation: EC50 means the concentration needed to bring the measured effect to its halfway point. High values mean weaker potency, low ones greater potency. In the case of `CCS[C@@H]1[C@H](SCC)[C@@H](Cn2cc(-c3ccc(OC)cc3)nn2)O[C@H]1n1cc(C)c(=O)[nH]c1=O`, the EC50 in experiment [1] was 25.9 µM; in the experiment on A549, 38.8 µM; with HeLa, 66 µM; in the experiment with HepG2, 22.8 µM.

Consider `CCOC(=O)c1cn(C[C@H]2O[C@@H](n3ccc(=O)[nH]c3=O)[C@H](SCC)[C@@H]2SCC)nn1`, for which the EC50 (in experiment [1]; in the experiment with A549; with HeLa; in the experiment with HepG2) was at least 100 µM in each case.

As to `CCS[C@@H]1[C@H](SCC)[C@@H](Cn2cc(-c3ccc(C)cc3)nn2)O[C@H]1n1ccc(=O)[nH]c1=O`, the EC50 in experiment [1] was at least 100 µM; in the experiment with A549, 6.78 µM; with HeLa, 46.7 µM; in the experiment with HepG2 it was 19.9 µM.

With `CCS[C@@H]1[C@H](SCC)[C@@H](Cn2cc(-c3ccc(F)cc3)nn2)O[C@H]1n1ccc(=O)[nH]c1=O`, the 50% effective concentration (EC50) was 72.4 µM in experiment [1], 22.9 µM in the experiment on A549, 37.4 µM with HeLa and 22.6 µM in the experiment with HepG2.

Take `CCOC(=O)c1cn(C[C@H]2O[C@@H](n3cc(C)c(=O)[nH]c3=O)[C@H](SCC)[C@@H]2SCC)nn1`: the EC50 (in experiment [1]; with A549; in the experiment on HeLa; in the experiment on HepG2) was at least 100 µM in each case.

For the molecule `CCS[C@@H]1[C@H](SCC)[C@@H](Cn2cc(-c3ccccc3)nn2)O[C@H]1n1ccc(N)nc1=O`, the EC50 in the experiment on A549 is 64 µM; in the experiment with HeLa, 33.5 µM; in the experiment on HepG2, 57.1 µM.

Turning to `CCS[C@@H]1[C@H](SCC)[C@@H](Cn2cc(-c3cccs3)nn2)O[C@H]1n1ccc(=O)[nH]c1=O`, the EC50 is 86.5 µM in experiment [1], at least 100 µM with A549, at least 100 µM in the experiment with HeLa and 91.8 µM in the experiment with HepG2.

Turning to `CCS[C@@H]1[C@H](SCC)[C@@H](Cn2cc(-c3ccccc3)nn2)O[C@H]1n1cc(C)c(=O)[nH]c1=O`, the EC50 in the experiment on A549 was found to be 31.7 µM; with HeLa, 1.89 µM; in the experiment on HepG2, 65 µM.

`CCS[C@@H]1[C@H](SCC)[C@@H](Cn2cc(-c3cccs3)nn2)O[C@H]1n1cc(C)c(=O)[nH]c1=O`: the EC50 in experiment [1] was at least 100 µM; with A549 it was 37.3 µM; in the experiment with HeLa it was 54.9 µM; in the experiment on HepG2, at least 100 µM.

For `CCS[C@@H]1[C@H](SCC)[C@@H](Cn2cc(-c3cccc(C)c3)nn2)O[C@H]1n1ccc(=O)[nH]c1=O`, the EC50 came out at 99 µM in experiment [1], 12.2 µM with A549, 18.8 µM with HeLa and 18.3 µM in the experiment with HepG2.

Take `O=c1[nH]cc(F)c(=O)[nH]1` [FLUOROURACIL]: the EC50 in experiment [1] was 43.7 µM; with A549, 100 µM; with HeLa, 79.8 µM; with HepG2 it was 52.4 µM.

Turning to `CCS[C@@H]1[C@H](SCC)[C@@H](Cn2cc(COC(C)=O)nn2)O[C@H]1n1ccc(=O)[nH]c1=O`, the concentration for a half-maximal effect (EC50) (in experiment [1]; with A549; with HeLa; with HepG2) was at least 100 µM each time.

Regarding `CCS[C@@H]1[C@H](SCC)[C@@H](Cn2cc(-c3ccc(C)cc3)nn2)O[C@H]1n1cc(C)c(=O)[nH]c1=O`, the concentration for a half-maximal effect (EC50) in experiment [1] was at least 100 µM; with A549, 12.3 µM; in the experiment with HeLa, 77.5 µM; with HepG2, 21.6 µM.

For the molecule `CCS[C@@H]1[C@H](SCC)[C@@H](Cn2cc(-c3ccc(F)cc3)nn2)O[C@H]1n1cc(C)c(=O)[nH]c1=O`, the concentration for a half-maximal effect (EC50) in experiment [1] was at least 100 µM; in the experiment with A549 it was at least 100 µM; in the experiment with HeLa it was 39.5 µM; with HepG2, 22.7 µM.

On to `CCS[C@@H]1[C@H](SCC)[C@@H](Cn2cc(-c3ccccc3)nn2)O[C@H]1n1ccc(=O)[nH]c1=O`, for which the EC50 in the experiment with A549 was determined as 3.04 µM; in the experiment with HeLa it was 6.59 µM; in the experiment on HepG2 it was 8.38 µM.

Regarding `CCS[C@@H]1[C@H](SCC)[C@@H](Cn2cc(-c3ccc(OC)cc3)nn2)O[C@H]1n1ccc(=O)[nH]c1=O`, the EC50 in experiment [1] stood at 24.3 µM; in the experiment on A549 it was 16.8 µM; with HeLa, 27.7 µM; in the experiment on HepG2, 16.2 µM.

As to `CCS[C@@H]1[C@H](SCC)[C@@H](Cn2cc(-c3ccccc3C(F)(F)F)nn2)O[C@H]1n1ccc(=O)[nH]c1=O`, the EC50 is 81.1 µM in experiment [1], 19.4 µM with A549, 32.8 µM in the experiment with HeLa and 30.3 µM in the experiment on HepG2.

For `CCS[C@@H]1[C@H](SCC)[C@@H](Cn2cc(-c3ccccc3C(F)(F)F)nn2)O[C@H]1n1cc(C)c(=O)[nH]c1=O`, the EC50 in experiment [1] came out at 50.6 µM; in the experiment on A549 it was 7.23 µM; in the experiment with HeLa, 54.3 µM; with HepG2 it was 22.1 µM.
